According to ChEMBL document CHEMBL1148699, “Characterization of the intracellular mechanisms involved in the antiaggregant properties of cinnamtannin B-1 from bay wood in human platelets” (2007):
Activity calls are given as the source filed them. No cut-off for these calls is given here.

Columns and labels:
[1] = tested on: Platelet; assay: Effect on thrombin-induced human platelet aggregation assessed as lag time at 10 uM after 10 mins; format: functional
In short: (§1)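 Washed human platelets (aspirin 100 µM and apyrase in PRP) suspended in HBS pH 7.45 with 1 mM Ca2+. Preincubated 10 min with 10 µM agent or DMSO vehicle, then stimulated with 0.1 U/mL thrombin at 37 °C with stirring at 1200 rpm in an aggregometer. Lag time, % rate and % aggregation read from traces; mean ± SEM of four determinations.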

[2] = tested on: Platelet; assay: Effect on rate of thrombin-induced human platelet aggregation at 10 uM after 10 mins; format: functional; in short: as §1
[3] = tested on: Platelet; assay: Effect on thrombin-induced human platelet aggregation at 10 uM after 10 mins; format: functional; in short: as §1
[4] = target: Proto-oncogene tyrosine-protein kinase Src (Homo sapiens) (UniProt P12931); assay: Inhibition of thrombin-induced pp60src activation at 10 uM after 30 mins
In short: (§2)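 Platelets in HBS with 1 mM Ca2+ pretreated 30 min at 37 °C with 10 µM compound, alone or with 300 U/mL catalase (10 min). Sampled 10 s before and 60 s after 0.1 U/mL thrombin. SDS-PAGE and immunoblot with anti-phospho-c-Src Y416, reprobed for total pp60src. Densitometry as % of untreated resting cells; mean ± SEM, four experiments.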

[5] = target: Proto-oncogene tyrosine-protein kinase Src (Homo sapiens) (UniProt P12931); assay: Inhibition of thrombin-induced pp60src activation in presence of catalase; in short: as §2
[6] = tested on: Platelet; assay: Effect on thrombin-induced calcium mobilization in human platelets; format: functional, cell-based
In short: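 Platelets loaded with 2 µM fura-2/AM for 45 min at 37 °C, 2 × 10^8 cells/mL, stirred at 37 °C. Exposed to 10 µM compound for 30 min. Ca2+-free medium with 100 µM EGTA, then 0.1 U/mL thrombin. Excitation 340/380 nm, emission 505 nm; ratio calibrated to [Ca2+]i. Peak rise above basal taken; n = 6.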

[7] = tested on: Platelet; assay: Effect on thrombin-induced human platelet aggregation assessed as lag time at 0.1 uM; format: functional
In short: (§3)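 Washed human platelets (from aspirin- and apyrase-treated PRP) in HEPES-buffered saline, pH 7.45, with 1 mM Ca2+. Preincubated 30 min with 0.1-10 µM compound (10 mM DMSO stock) or vehicle. Stimulated with 0.1 U/mL thrombin or 10 µM ADP. Read in an aggregometer at 37 °C, stirred at 1200 rpm, as lag time, % rate and % aggregation. Mean ± SEM, six determinations.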

[8] = tested on: Platelet; assay: Effect on thrombin-induced human platelet aggregation assessed as lag time at 1.0 uM; format: functional; in short: as §3
[9] = tested on: Platelet; assay: Effect on thrombin-induced human platelet aggregation assessed as lag time at 10 uM; format: functional; in short: as §3
[10] = tested on: Platelet; assay: Effect on ADP-induced human platelet aggregation assessed as lag time at 10 uM; format: functional; in short: as §3
[11] = tested on: Platelet; assay: Effect on rate of thrombin-induced human platelet aggregation at 0.1 uM; format: functional; in short: as §3
[12] = tested on: Platelet; assay: Effect on rate of thrombin-induced human platelet aggregation at 1.0 uM; format: functional; in short: as §3
[13] = tested on: Platelet; assay: Effect on rate of thrombin-induced human platelet aggregation at 10 uM; format: functional; in short: as §3
[14] = tested on: Platelet; assay: Effect on rate of ADP-induced human platelet aggregation at 10 uM; format: functional; in short: as §3
[15] = tested on: Platelet; assay: Effect on thrombin-induced human platelet aggregation at 0.1 uM; format: functional; in short: as §3
[16] = tested on: Platelet; assay: Effect on thrombin-induced human platelet aggregation at 1.0 uM; format: functional; in short: as §3
[17] = tested on: Platelet; assay: Effect on thrombin-induced human platelet aggregation at 10 uM; format: functional; in short: as §3
[18] = tested on: Platelet; assay: Effect on of ADP-induced human platelet aggregation at 10 uM; format: functional; in short: as §3
[19] = tested on: Platelet; assay: Effect on thrombin-induced human platelet aggregation assessed as lag time in presence of catalase; format: functional
In short: (§4)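 Washed human platelets in HBS with 1 mM Ca2+. Treated with 10 µM compound for 30 min, plus either 300 U/mL catalase for 10 min or 100 µM colchicine for 2 h; controls received each agent alone or vehicle. Thrombin 0.1 U/mL at 37 °C, stirring at 1200 rpm. Lag time, % rate and % aggregation recorded; mean ± SEM, six determinations.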

[20] = tested on: Platelet; assay: Effect on rate of thrombin-induced human platelet aggregation in presence of catalase; format: functional; in short: as §4
[21] = tested on: Platelet; assay: Effect on thrombin-induced human platelet aggregation in presence of catalase; format: functional; in short: as §4
[22] = tested on: Platelet; assay: Effect on thrombin-induced human platelet aggregation assessed as lag time in presence of colchicine; format: functional; in short: as §4
[23] = tested on: Platelet; assay: Effect on rate of thrombin-induced human platelet aggregation in presence of colchicine; format: functional; in short: as §4
[24] = tested on: Platelet; assay: Effect on thrombin-induced human platelet aggregation in presence of colchicine; format: functional; in short: as §4
[25] = tested on: Platelet; assay: Effect on thrombin-induced microtubular reorganization at 10 uM after 30 mins; format: functional, Homo sapiens
In short: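 Platelets pretreated with 10 µM compound for 30 min at 37 °C, then 0.1 U/mL thrombin for 1 min in HBS at 2 × 10^7 cells/mL. Fixed in an equal volume of ice-cold 3% formaldehyde in PBS for 10 min, permeabilized with 0.025% NP40, stained 30 min with 1 µM Oregon Green 488 paclitaxel. Fluorescence at ex 488/em 522 nm; n = 6.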

[26] = target: Tyrosine-protein kinase BTK (Homo sapiens) (UniProt Q06187); assay: Effect on thrombin-induced Btk activation at 10 uM after 30 mins
In short: (§5)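 Platelets in HBS with 1 mM Ca2+ held 30 min at 37 °C with 10 µM compound, alone or with 300 U/mL catalase (10 min). Samples taken 10 s before and 30 s after 0.1 U/mL thrombin, lysed in Laemmli buffer. Western blot for phospho-Btk Y223, reprobed for total Btk. Densitometry as % of resting control; mean ± SEM, four experiments.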

[27] = target: Tyrosine-protein kinase BTK (Homo sapiens) (UniProt Q06187); assay: Effect on thrombin-induced Btk activation in presence of catalase; in short: as §5
[28] = tested on: Platelet; assay: Reduction of thrombin-induced phosphotyrosine content in human platelets at 10 uM after 30 mins

Sequence of Tyrosine-protein kinase BTK (Homo sapiens) (Q06187 whole entry): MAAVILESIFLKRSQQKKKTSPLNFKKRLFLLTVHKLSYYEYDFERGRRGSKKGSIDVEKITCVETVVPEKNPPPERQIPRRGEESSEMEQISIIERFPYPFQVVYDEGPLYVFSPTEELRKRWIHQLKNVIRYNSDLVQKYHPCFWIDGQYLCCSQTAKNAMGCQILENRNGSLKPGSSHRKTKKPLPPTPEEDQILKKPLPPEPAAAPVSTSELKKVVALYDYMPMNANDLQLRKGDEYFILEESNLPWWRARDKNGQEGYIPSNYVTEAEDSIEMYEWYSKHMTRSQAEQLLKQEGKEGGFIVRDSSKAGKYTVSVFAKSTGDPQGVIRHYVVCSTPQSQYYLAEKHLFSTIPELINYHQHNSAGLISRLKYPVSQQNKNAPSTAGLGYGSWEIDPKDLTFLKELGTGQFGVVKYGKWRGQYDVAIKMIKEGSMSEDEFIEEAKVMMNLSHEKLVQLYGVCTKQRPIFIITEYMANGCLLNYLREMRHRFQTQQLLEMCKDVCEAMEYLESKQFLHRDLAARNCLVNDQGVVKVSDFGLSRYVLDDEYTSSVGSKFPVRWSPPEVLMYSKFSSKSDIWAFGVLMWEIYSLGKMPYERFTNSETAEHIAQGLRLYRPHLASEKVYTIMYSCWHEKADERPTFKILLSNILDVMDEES
Sequence of Proto-oncogene tyrosine-protein kinase Src (Homo sapiens) (P12931 2-536 limits assumed): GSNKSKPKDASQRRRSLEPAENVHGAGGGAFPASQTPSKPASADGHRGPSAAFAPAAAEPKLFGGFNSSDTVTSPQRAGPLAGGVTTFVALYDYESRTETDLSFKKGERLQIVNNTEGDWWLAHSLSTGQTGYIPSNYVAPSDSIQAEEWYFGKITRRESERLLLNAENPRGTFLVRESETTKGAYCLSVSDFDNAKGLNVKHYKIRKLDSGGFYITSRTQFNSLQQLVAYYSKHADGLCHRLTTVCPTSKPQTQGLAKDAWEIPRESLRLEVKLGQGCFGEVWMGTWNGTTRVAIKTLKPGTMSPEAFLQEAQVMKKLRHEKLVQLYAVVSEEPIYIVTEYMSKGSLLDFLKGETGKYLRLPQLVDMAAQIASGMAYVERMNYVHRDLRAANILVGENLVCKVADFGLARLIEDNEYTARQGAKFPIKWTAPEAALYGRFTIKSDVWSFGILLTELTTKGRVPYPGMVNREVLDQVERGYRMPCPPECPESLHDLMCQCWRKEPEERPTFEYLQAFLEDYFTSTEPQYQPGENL

Cc1ccc(-c2nn(C(C)(C)C)c3ncnc(N)c23)cc1
Time [1]: 26.5 s | Activity [2]: 59.7% | Activity [3]: 67.1%

C/C(O)=C(\C#N)C(=O)Nc1cc(Br)ccc1Br
Time [1]: 24.3 s | Activity [2]: 66.3% | Activity [3]: 68.7%

Oc1cc(O)c2c(c1)O[C@@]1(c3ccc(O)c(O)c3)Oc3cc(O)c4c(c3[C@@H]2[C@H]1O)O[C@H](c1ccc(O)c(O)c1)[C@H](O)[C@H]4c1c(O)cc(O)c2c1O[C@H](c1ccc(O)c(O)c1)[C@H](O)C2 [CINNAMTANNIN B1]
Activity [4]: Active | Activity [5]: Active | Activity [6]: inactive | Time [7]: 9.2 s | Time [8]: 9.8 s | Time [9]: 10.6 s | Time [10]: 15.6 s | Activity [11]: 49% | Activity [12]: 43.7% | Activity [13]: 42.1% | Activity [14]: 9% | Activity [15]: 81.9% | Activity [16]: 80.6% | Activity [17]: 71.8% | Activity [18]: 9.5% | Time [19]: 9.1 s | Activity [20]: 48.1% | Activity [21]: 77% | Time [22]: 15 s | Activity [23]: 40.3% | Activity [24]: 74.6% | Activity [25]: 15% | Activity [26]: 50% | Activity [27]: 90% | Activity [28]: Active

COc1cc2c(c(OC)c1OC)-c1ccc(OC)c(=O)cc1[C@@H](NC(C)=O)CC2 [COLCHICINE]
Time [7]: 9.3 s | Activity [11]: 59% | Activity [15]: 71.2%
